Compound activity (PubChem)
Shown are actives, neighbours in structure and some others; about 4.4% of the full set was active somewhere.
MPTP inh = inhibitors of mitochondrial permeability transition pore | 1.4% of 360,000 active | isolated mouse mitochondria, Ca2+ swelling absorbance, 30 min | inhibition, % at 10 µM;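 active = inhibition of 50% or more, scaled per plate between neutral and stimulator controls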;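 also: 0% = DMSO wells given calcium and 100% = 1 mM EGTA wells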
SENP1 FRET inh = SENP1 (human) catalytic domain inhibition; Q9P0U3; recombinant SENP1 catalytic domain, CyPet-SUMO1-YPet FRET cleavage; inhibition, % at 10 µM; 0.21% of 360,000 active; AID 624204;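 active = inhibition at least 30% at 10 µM, raw YFP signal under a set limit, fluorescence ratio 0.5 to 1.5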;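 also: 0% = enzyme with DMSO and 100% = no enzyme wells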
Target sequence (Q9P0U3 419-644 limits assumed): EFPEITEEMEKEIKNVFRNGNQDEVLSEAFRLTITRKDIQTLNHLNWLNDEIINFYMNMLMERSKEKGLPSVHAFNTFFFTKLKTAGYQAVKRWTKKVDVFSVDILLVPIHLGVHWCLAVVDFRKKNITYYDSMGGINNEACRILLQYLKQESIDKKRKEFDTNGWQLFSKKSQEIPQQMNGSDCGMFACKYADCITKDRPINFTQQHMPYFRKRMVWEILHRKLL
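Material – human SENP1 catalytic domain · Input – SENP1 enzyme, 20 pM final · Compound dosing – single concentration of 10 µM compound, 0.5% DMSO final · Timing – enzyme reaction for 50 min at room temperature, dark · Measured by – FRET fluorescence in CFP and YFP emission channels · Control set – no-enzyme wells low, DMSO-plus-enzyme wells high control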
EBI2 block = EBI2 (human) antagonism; P32249; EBI2 beta-arrestin recruitment, luminescence, 7a,25-OHC stimulated; inhibition, % at 5 µM; 0.81% of 360,000 active; in the data active = inhibition above about 38%;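 also: enzyme fragment complementation signal reports receptor beta-arrestin coupling in cells; 0% = agonist plus DMSO wells and 100% = wells without agonist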
Target sequence (P32249 whole entry, looked up, the tested form may be a part): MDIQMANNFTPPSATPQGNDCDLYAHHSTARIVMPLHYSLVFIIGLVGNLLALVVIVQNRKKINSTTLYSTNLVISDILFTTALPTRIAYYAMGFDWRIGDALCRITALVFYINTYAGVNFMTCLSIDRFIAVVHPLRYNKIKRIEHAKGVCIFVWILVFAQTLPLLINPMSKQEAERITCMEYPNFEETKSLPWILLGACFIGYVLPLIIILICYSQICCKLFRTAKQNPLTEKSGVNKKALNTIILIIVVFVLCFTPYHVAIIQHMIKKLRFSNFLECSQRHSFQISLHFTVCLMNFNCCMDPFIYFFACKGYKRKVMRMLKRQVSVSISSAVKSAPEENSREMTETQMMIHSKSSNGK
NR3A LBD binder = NR3A (human) ligand-binding domain modulation. 2.5% of 340,000 active. AID 1259313. NR3A LBD differential scanning fluorimetry, Tm shift; 0% = protein alone, 100% = glycine-bound protein. Tm shift relative to glycine control, % at 25 µM;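 active = melting temperature shift of at least 10% of the positive control shift, at one fixed dose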
MPTP counter = Rhodamine 123 counter-screen of mitochondrial pore hits | shares compounds with MPTP inh | isolated mitochondria, membrane potential, Rhodamine 123 fluorescence | inhibition, % at 10 µM | 78% of 5,000 active | AID 624504; in the data active = inhibition above about 22%;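 also: 0% = DMSO vehicle and 100% = positive control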
MPTP swell DR = dose response confirmation of mitochondrial permeability transition pore inhibitors; shares compounds with MPTP inh; isolated mitochondria swelling, absorbance; IC50, µM; 58% of 780 active; AID 651561; in the data active = IC50 below about 20 µM
MPTP cs DR = MPTP inhibitor counter-screen activity, dose response; shares compounds with MPTP inh; isolated mitochondria counterscreen, fluorescence read-out; IC50, µM; 49% of 780 active; AID 651564; in the data active = IC50 below about 80 µM
An asterisk follows results filed as active; i = inactive; . = no result given; ! = not active in a repeat.

SMILES	MPTP inh	SENP1 FRET inh	EBI2 block	NR3A LBD binder	MPTP counter	others
COc1cccc(NC(=O)Cn2c(=O)n(CCC(=O)NC3CCN(Cc4ccccc4)CC3)c(=O)c3ccccc32)c1	1	2	-8	-2	.
COc1cc(C2NCC(c3ccc(Cl)cc3Cl)c3c2[nH]c2ccccc32)cc(OC)c1OC (centres undefined)	88*	1	6	-1	-21	MPTP swell DR=i;MPTP cs DR=>80
O=C(CSc1nc(-c2cccs2)cc(C(F)(F)F)n1)Nc1cc(OCC(F)(F)C(F)F)cc([N+](=O)[O-])c1	93*	-3	17	10*	80*
CCOC(=O)c1c(NC(=O)C(NCCN(C)C)c2ccccc2)sc2c1CCCC2 (centres undefined)	81*	1	-26	-6	-11
N=C(N)SCc1cn(-c2ccccc2)nc1-c1ccc(Br)cc1	76*	0	-23	-9	-10
CCOC(=O)c1ccc(NC(=O)Nc2ccon2)cc1	50*	1	-14	0	65*
NC(=O)c1cc(S(=O)(=O)NCCc2ccc(S(N)(=O)=O)cc2)cs1	-1	0	-7	0	.
COc1ccc(/C(O)=C2/C(=O)C(=O)N(c3ccccn3)C2c2ccc(C(C)C)cc2)cc1 (centres undefined)	6	13	-1	4	.
CSc1ncc2[nH]c(C(O)c3ccccc3)nc2n1 (centres undefined)	-1	-43	-12	2	.
CC(C)(C=O)C1=CC(=O)c2ccccc2C1=O	100*	3	-2	11*	1
COc1ccc([C@H]2CC(=O)C=C(c3cccc(C(C)C)c3)C2)cc1	9	-1	4	-1	.
Fc1ccc(CCNC(=S)Nc2ccc(F)c(Cl)c2)cc1	103*	3	14	35*	95*
O=C(Nc1ccccc1Cl)c1cccs1	-3	2	0	1	.
Cc1cc(OCC(=O)Nc2ccncc2)ccc1Br	59*	-3	-2	0	111*
Cc1ccc(-c2noc(CCC(=O)NCCCN3CCN(c4cccc(Cl)c4)CC3)n2)cc1	94*	1	4	-19	14
O=C(CSCc1ccccc1)NNC(=S)Nc1cccc(Cl)c1Cl	92*	-2	7	3	103*
COCCCn1c(SCC(=O)n2c(C)c(C)c3ccccc32)nnc1-c1ccoc1C	2	-9	0	0	.
CCc1ccc(OCC(=O)NC(NC(=S)Nc2ccccc2OC)C(Cl)(Cl)Cl)cc1 (centres undefined)	92*	0	9	7	89*
CC(C)(C)c1ccc(COc2ccsc2C(=O)O)cc1	0	3	1	-1	.
COc1cc(N/N=C(\C)c2ccc(N)cc2)nc(-c2ccccc2)n1	1	1	30	-20	.
CC(C)(C)C(=O)Nc1cc2c3c(c1)CCC(=O)N3CCC2	-2	1	-3	0	.
N#Cc1c(NCCN)nc(-c2ccco2)c2c1CCCC2	92*	-56	-3	-6	-2	MPTP swell DR=13*;MPTP cs DR=>80
Cn1cccc1C(=O)Nc1ccc(Cl)c(S(=O)(=O)N2CCCCC2)c1	-1	-2	11	-3	.
Cc1cc(/C=N/n2cnnc2)c(C)n1-c1ccc(OCc2ccccc2F)cc1	98*	0	26	-4	96*
COc1cc(C(=O)Nc2nc(-c3cccs3)cs2)cc(OC)c1OC	0	0	7	-4	.
SMILES	MPTP inh	SENP1 FRET inh	EBI2 block	NR3A LBD binder	MPTP counter	others
COc1ccc2c(c1)c(C(C)=O)c(C)n2CCc1ccccc1	67*	1	2	-2	76*
CC1CCC(C(C)C)C(OC(=O)Cn2c(-c3ccc(Cl)cc3)[n+](C)c3ccccc32)C1 (centres undefined)	54*	1	10	-4	79*
Cc1ccc(C)c(NC(=O)C(c2ccccc2)N2CCOCC2)c1 (centres undefined)	0	3	7	0	.
S=C(NCc1cccs1)Nc1ccc(Br)cc1Cl	75*	-2	-5	1	79*
N=C1S/C(=C\c2cccc3ccccc23)C(=O)N1c1ccc(F)cc1	94*	0	28	11*	20*
COC(=O)c1ccc(C2SCC(=O)N2Cc2ccccc2)cc1 (centres undefined)	2	2	3	-1	.
Cc1ccc(COC(=O)c2cccc(S(=O)(=O)N3CCCCCC3)c2)cc1	1	2	17	1	.
CN(C)S(=O)(=O)c1cccc(-c2nn(-c3ccccc3)cc2/C=C2\SC(=S)NC2=O)c1	97*	15	14	11*	45*
O=C(Nc1ccc(Cl)c(Cl)c1)Nc1nnc(-c2ccncc2)s1	102*	-151	-2	13*	87*
O=C(Cc1csc(NC(=O)Nc2cccc(Cl)c2)n1)NCc1ccccn1	14	-1	2	0	.
CCOC(=O)C1CCCN(C2=NC(=O)/C(=C/c3ccc(O)c(OCC)c3)S2)C1 (centres undefined)	-2	59	2	-1	.
CCOc1ccc(C(=O)COc2ccc(NC(C)=O)cc2)cc1	-4	-2	3	-2	.
Cc1cc2nc(CN(C)Cc3c(C(=O)N(C)C)nc4ccc(Cl)cn34)[nH]c2cc1C	-1	-5	-1	0	.
CCOc1ccccc1NC(=O)CSc1nc2nc(-c3cccs3)cc(C(F)(F)F)c2c(=O)[nH]1	69*	-52	4	2	55*
Cc1ccc(NC(=O)Nc2cnccn2)cc1Cl	63*	0	0	-2	64*
O=C1CN(C(=O)CN2CCN(S(=O)(=O)c3ccccc3F)CC2)c2ccccc2N1	0	-4	2	.	.
CN=c1scc(-c2ccccc2F)n1/N=C/c1ccc(O)c(O)c1O	17	12	7	0	.
Cc1ccc(Nc2nc3nonc3[nH]c2=O)cc1Cl	92*	-5	-2	5	99*
O=c1c2cc(Br)ccc2[nH]c(=S)n1Cc1ccccn1	-1	-1	12	8	.
COc1ccccc1CCNC(=O)c1ccc2nc[nH]c2c1	0	-2	-1	-1	.
COc1cc(/C=N/NS(=O)(=O)c2ccc(C)c([N+](=O)[O-])c2)ccc1O	-6	0	-1	-7	.
COc1ccnc(Oc2ccc(C)cc2C)c1C#N	0	2	5	-2	.
O=C(NCc1cccc(C(F)(F)F)c1)c1cc(Cl)cc(Cl)c1	100*	2	12	1	88*
